38 sequences from the array DNA melting data of Ke et al. (doi:10.1101/2024.01.08.574731) can be followed below.

Data set [1] can be described thus: folding enthalpy; higher = less favourable; fluorescence melt of hairpins on a sequencing array, two-state fit. Particulars: sodium 0.088 M. In outline:
(§1)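 On a sequenced MiSeq flow cell, library hairpins with annealed Cy3 and quencher oligos were imaged for Cy3 fluorescence in 2.5 °C steps up to 60 °C, in 50 mM Na-HEPES pH 8.0, 25 mM NaCl. Normalisation used pre-quench Cy3 and control constructs. Bootstrapped two-state fits gave melting temperature and folding enthalpy, combined by inverse variance across four replicates and with fitted temperatures raised by 9.35 °C to match UV melts.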

Data set [2] is described as follows: melting temperature; fluorescence melt of hairpins on a sequencing array, two-state fit, raised by 9.35 °C to match UV melts. The note with it: sodium 0.088 M. In outline: as §1

As to GATCCTCCGAAGGATC ((((((....)))))), the folding enthalpy in data set [1] was -16.6 kcal/mol. In data set [2], the Tm is 48.7 °C.
For GATCCTCCGTAGGATC ((((((....)))))), in that order: -20.4 kcal/mol and 48.5 °C.
Take GATCCTCCTAAGGATC ((((((....)))))): the folding enthalpy in data set [1] was -37.5 kcal/mol. The Tm in data set [2] is 53.4 °C.
For GATCCTCGCTAGGATC ((((((....)))))), in that order: -35.6 kcal/mol and 51.2 °C.
For GATCCTCGGAGGATC ((((((...)))))), in that order: -33.5 kcal/mol and 51.6 °C.
With GATCCTCTCGAGGATC ((((((....)))))), the folding enthalpy in data set [1] is -42.4 kcal/mol. Further, the Tm in data set [2] stood at 58 °C.
For GATCCTCTGAAGGATC ((((((....)))))), in data set [1], the folding enthalpy was -36.8 kcal/mol. For the same sequence, in data set [2], the Tm amounted to 51.6 °C.
On the same counts, the results for GATCCTCTTAGGATC ((((((...)))))) are -35.3 kcal/mol and 55.2 °C.
For GATCCTCTTGAGGATC ((((((....)))))), in that order: -41 kcal/mol and 61.3 °C.
With GATCCTGAATAGGATC ((((((....)))))), the folding enthalpy in data set [1] was -39.2 kcal/mol. The Tm in data set [2] is 59 °C.
For GATCCTGACAAGGATC ((((((....)))))), the folding enthalpy in data set [1] was -38 kcal/mol. The Tm in data set [2] was 63 °C.
Regarding GATCCTGACGAGGATC ((((((....)))))), the folding enthalpy in data set [1] is -36.4 kcal/mol. Further, in data set [2], the Tm was 56.9 °C.
On the same counts, the results for GATCCTGAGCAGGATC ((((((....)))))) are -36.9 kcal/mol and 52.3 °C.
On the same counts, the results for GATCCTGAGGAGGATC ((((((....)))))) are -34 kcal/mol and 49.2 °C.
On the same counts, the results for GATCCTGATAGGATC ((((((...)))))) are -31.6 kcal/mol and 53.2 °C.
GATCCTGATGAGGATC ((((((....)))))): the folding enthalpy in data set [1] is -31.9 kcal/mol. Moreover, in data set [2], the Tm was determined as 51.1 °C.
On the same counts, the results for GATCCTGCAGAGGATC ((((((....)))))) are -39.5 kcal/mol and 56 °C.
With GATCCTGGAGAGGATC ((((((....)))))), the folding enthalpy in data set [1] is -34.7 kcal/mol. Besides, in data set [2], the Tm was found to be 54 °C.
On the same counts, the results for GATCCTGGCAAGGATC ((((((....)))))) are -44.6 kcal/mol and 63.3 °C.
For GATCCTGGGAAGGATC ((((((....)))))), in that order: -42.3 kcal/mol and 59.7 °C.
Consider GATCCTGGGAGGATC ((((((...)))))), for which, in data set [1], the folding enthalpy is -33.8 kcal/mol. Besides, in data set [2], the Tm came to 51 °C.
As to GATCCTGGTCAGGATC ((((((....)))))), in data set [1], the folding enthalpy is -41.8 kcal/mol. In addition, in data set [2], the Tm was determined as 55.5 °C.
For GATCCTGTCTAGGATC ((((((....)))))), in that order: -39.4 kcal/mol and 56 °C.
For the sequence GATCCTGTTCAGGATC ((((((....)))))), the folding enthalpy in data set [1] was -39.1 kcal/mol. In data set [2], the Tm is 56.8 °C.
On to GATCCTTCTAAGGATC ((((((....)))))), for which, in data set [1], the folding enthalpy was -47.8 kcal/mol. In addition, the Tm in data set [2] was found to be 54.4 °C.
Consider GATCCTTCTAGGATC ((((((...)))))), for which the folding enthalpy in data set [1] was -30.6 kcal/mol. For the same sequence, the Tm in data set [2] turned out to be 57.1 °C.
On to GATCCTTGGCAGGATC ((((((....)))))), for which, in data set [1], the folding enthalpy was -35.3 kcal/mol. Besides, the Tm in data set [2] stood at 49.4 °C.
As to GATCCTTGGTAGGATC ((((((....)))))), the folding enthalpy in data set [1] was -31.6 kcal/mol. In addition, the Tm in data set [2] stood at 51.1 °C.
On the same counts, the results for GATCCTTGTAGGATC ((((((...)))))) are -34.4 kcal/mol and 55.1 °C.
On the same counts, the results for GATCCTTGTGAGGATC ((((((....)))))) are -38 kcal/mol and 56.1 °C.
In the case of GATCCTTTACAGGATC ((((((....)))))), the folding enthalpy in data set [1] is -51.6 kcal/mol. Also, in data set [2], the Tm turned out to be 51.1 °C.
On to GATCCTTTATAGGATC ((((((....)))))), for which, in data set [1], the folding enthalpy is -40.2 kcal/mol. Moreover, the Tm in data set [2] is 53.4 °C.
GATCCTTTGGAGGATC ((((((....)))))): the folding enthalpy in data set [1] is -39.5 kcal/mol. The Tm in data set [2] came out at 53.3 °C.
On to GATCCTTTGTAGGATC ((((((....)))))), for which the folding enthalpy in data set [1] was -39.7 kcal/mol. Moreover, the Tm in data set [2] is 52.6 °C.
On the same counts, the results for GATCCTTTTCAGGATC ((((((....)))))) are -32.6 kcal/mol and 52.6 °C.
For GATCCTTTTGAGGATC ((((((....)))))), in that order: -36.9 kcal/mol and 54.1 °C.
On the same counts, the results for GATCGAAAATCGATC ((((((...)))))) are -29.9 kcal/mol and 47.6 °C.
As to GATCGAAACCTCGATC ((((((....)))))), the folding enthalpy in data set [1] was -39.6 kcal/mol. In addition, the Tm in data set [2] was 51.3 °C.
